For 32 sequences, folding enthalpy and Tm results are on record in the array DNA melting data of Ke et al. (doi:10.1101/2024.01.08.574731).

Data set [1] in a line: folding enthalpy; higher = less favourable; fluorescence melt of hairpins on a sequencing array, two-state fit. The following applies: sodium 0.088 M. The gist of the method: (§1)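 To match UV melts, fitted temperatures were raised by 9.35 °C. These fits were bootstrapped two-state models that gave melting temperature and folding enthalpy, combined by inverse variance over four replicates. The input was normalised Cy3 fluorescence of library hairpins with annealed Cy3 and quencher oligos on a sequenced MiSeq flow cell, imaged in 50 mM Na-HEPES pH 8.0, 25 mM NaCl in 2.5 °C steps up to 60 °C.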

Data set [2] is described as follows: melting temperature; fluorescence melt of hairpins on a sequencing array, two-state fit, raised by 9.35 °C to match UV melts. The conditions noted are these: sodium 0.088 M. In outline:
as §1

Regarding GCGGTGCGAAAGCCGCGC (((..((....))..))), the folding enthalpy in data set [1] was -27.7 kcal/mol. Also, in data set [2], the Tm was 68.9 °C.
Turning to GCGGTGCGAAAGCTACGC (((..((....))..))), the folding enthalpy in data set [1] was -33.5 kcal/mol. In addition, the Tm in data set [2] worked out at 63.9 °C.
For the sequence GCGGTGCGAAAGCTCTGC ((.(.((....)).).)), the folding enthalpy in data set [1] was -20.2 kcal/mol. Moreover, in data set [2], the Tm came out at 54.3 °C.
In the same order, the values of GCGGTGCGAAAGCTTCGC (((..((....))..))) are -16.4 kcal/mol and 58.2 °C.
Regarding GCGGTGCTCCGC ((((....)))), the folding enthalpy in data set [1] is -18.6 kcal/mol. In addition, the Tm in data set [2] stood at 56.1 °C.
As to GCGGTGGACCGC ((((....)))), the folding enthalpy in data set [1] was -26.6 kcal/mol. In addition, the Tm in data set [2] was found to be 59.6 °C.
On the same counts, the results for GCGGTGGGAAACCACTGC ((.((((....)))).)) are -38.9 kcal/mol and 60.4 °C.
In the same order, the values of GCGGTGTGCCGC ((((....)))) are -19.1 kcal/mol and 67.6 °C.
In the same order, the values of GCGGTTACGAAAGTACGC (((..(((....)))))) are -26.7 kcal/mol and 48.4 °C.
As to GCGGTTCGAAAGAATCGC (((.(((....))).))), the folding enthalpy in data set [1] is -43.4 kcal/mol. In addition, in data set [2], the Tm came out at 66.4 °C.
On to GCGGTTGCGAAAGCACGC (((..(((....)))))), for which the folding enthalpy in data set [1] was -19.9 kcal/mol. The Tm in data set [2] is 56.6 °C.
On the same counts, the results for GCGGTTGGAAACGACTGC ((.((.(....).)).)) are -15.3 kcal/mol and 37.8 °C.
For GCGGTTGGAAACGATCGC (((.(.(....).).))), in data set [1], the folding enthalpy was -28.5 kcal/mol. Also, the Tm in data set [2] worked out at 45.3 °C.
In the same order, the values of GCGGTTTTCCGC ((((....)))) are -30.3 kcal/mol and 58.4 °C.
In the same order, the values of GCGTAACAACGC ((((....)))) are -27 kcal/mol and 52.9 °C.
GCGTAACGACGC ((((....)))): the folding enthalpy in data set [1] is -21.9 kcal/mol. Further, in data set [2], the Tm is 51.4 °C.
For the sequence GCGTAAGAAATTACGC ((((((....)))))), the folding enthalpy in data set [1] is -40.4 kcal/mol. The Tm in data set [2] was determined as 55.3 °C.
GCGTAATCACGC ((((....)))): in data set [1], the folding enthalpy is -21.9 kcal/mol. Further, the Tm in data set [2] was 52.7 °C.
In the same order, the values of GCGTACAAACGC ((((....)))) are -21.5 kcal/mol and 51.1 °C.
On the same counts, the results for GCGTACCACGC ((((...)))) are -24.7 kcal/mol and 55.9 °C.
Regarding GCGTACCCACGC ((((....)))), in data set [1], the folding enthalpy was -21.2 kcal/mol. Moreover, the Tm in data set [2] is 53.1 °C.
GCGTACGAAAGTAAACGC ((((((....)))..))): in data set [1], the folding enthalpy was -34.5 kcal/mol. The Tm in data set [2] came to 51.9 °C.
For GCGTACGAAAGTACCGC ((((((....))).))), the folding enthalpy in data set [1] was -22.2 kcal/mol. Further, in data set [2], the Tm was determined as 56.8 °C.
As for GCGTACGAAAGTAGCCGC ((((((....)))..))), in data set [1], the folding enthalpy is -14.4 kcal/mol. Also, the Tm in data set [2] turned out to be 51.2 °C.
For the sequence GCGTACGAACGC ((((....)))), in data set [1], the folding enthalpy is -23.9 kcal/mol. Further, in data set [2], the Tm was 51.5 °C.
In the same order, the values of GCGTACGGAAACACACGC ((((..(....)..)))) are -28.7 kcal/mol and 38.8 °C.
In the same order, the values of GCGTACGGAAACGTACAC (.(((((....))))).) are -15.1 kcal/mol and 42.8 °C.
On the same counts, the results for GCGTACGTACGC ((((....)))) are -29.9 kcal/mol and 55.3 °C.
On to GCGTACTCGAAAGAGCGC (((..(((....)))))), for which the folding enthalpy in data set [1] was -28.6 kcal/mol. Moreover, the Tm in data set [2] came out at 47.8 °C.
On the same counts, the results for GCGTAGACACGC ((((....)))) are -19.8 kcal/mol and 50.7 °C.
Consider GCGTAGATACGC ((((....)))), for which the folding enthalpy in data set [1] is -19.8 kcal/mol. Also, the Tm in data set [2] was 52.9 °C.
In the same order, the values of GCGTAGCCGAAAGGCCGC (((..(((....)))))) are -16.8 kcal/mol and 58 °C.
